Results taken from publication PMC4863959 (Dalton transactions (Cambridge, England : 2003), 2016).

Columns and labels:
bovine Capthesin B = details: read-out: bovine Cathepsin B IC50; cited from earlier work
[1] = test system: human cervical carcinoma cell line HeLa; experiment: Cytotoxicity, MTT assay, HeLa cells; assay type: cell-based; details: read-out: IC50 HeLa, 24h incubation, 1% DMSO stock diluted with medium
Summary of the method: (§1)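 Cells were kindly donated by a university culture unit. They were grown in DMEM with 10% FBS and 1% penicillin/streptomycin/amphotericin B at 37°C and 5% CO2. Monolayers (~5×10^4) were grown 72 h, then exposed 24 h to test compound (0–100 μM; diluted from fresh DMSO stock; final DMSO ≤0.6% v/v). MTT was added for 3.5 h, formazan dissolved in DMSO, and A570 read (690 nm background). IC50 is mean ±SE of three experiments, triplicate microcultures.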

[2] = test system: human breast adenocarcinoma cell line MCF7; experiment: Cytotoxicity, MTT assay, MCF-7 cells; assay type: cell-based; details: read-out: IC50 MCF-7, 24h incubation
Summary of the method: as §1

[3] = test system: human colon adenocarcinoma cell line HT-29; experiment: Cytotoxicity, MTT assay, HT-29 cells; assay type: cell-based; details: read-out: IC50 HT-29, 24h incubation
Summary of the method: as §1

[4] = test system: human breast adenocarcinoma MDA-MB 231 cell line; experiment: Cytotoxicity, XTT assay, MDA-MB-231 cells; assay type: cell-based; details: read-out: IC50 MDA-MB-231, 24h incubation
Summary of the method: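 Cells kept adherent in DMEM with penicillin/streptomycin and 10% FBS (37°C, 5% CO2/[…]). Seeded at 5×10^3 cells/well in phenol red-free, antibiotic-free DMEM with 10% FBS and 2 mM L-glutamine, and grown 24 h. Test compound added at 0.1–50 μM final for 24 h. XTT added at 0.3 mg/mL final for 4 h, then A450 read. Survival is the treated/untreated absorbance ratio. IC50 given as mean (±SE) of three independent experiments, triplicate microcultures per concentration.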

[5] = test system: non-tumorigenic human embryonic kidney cells HEK-293T; experiment: Cytotoxicity, XTT assay, HEK-293T cells; assay type: cell-based; details: read-out: IC50 HEK-239T, 24h incubation
Summary of the method: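 Cells were maintained in DMEM with 100 U/mL penicillin, 100 μg/mL streptomycin and 10% FBS, humidified, 37°C, 5% CO2/[…]. Seeding was 5×10^3 cells/well in phenol red-free, antibiotic-free DMEM with 10% FBS and 2 mM L-glutamine, grown 24 h. Test compound (final 0.1–50 μM) was given for 24 h or 48 h. XTT (final 0.3 mg/mL) ran 4 h, read at 450 nm. Survival was taken as treated/untreated absorbance. IC50 is mean ±SE of three experiments, triplicate microcultures.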

MDA-MB-231 cells = experiment: ApoTox-Glo Triplex assay; assay type: cell-based, human; details: 10.7 μM, 24 h
[6] = Stability in solution by 1H-NMR spectroscopy; assay type: physicochemical; details: D2O, PBS-D2O or neat DMSO-d6
[7] = molecular target: Human serum albumin (HSA) (Homo sapiens, UniProt P02768); experiment: HSA tryptophan fluorescence quenching; assay type: binding; details: HSA 10 μM, complex 10–100 μM
Summary of the method: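 HSA (10 μM) in phosphate buffer (pH 7.4) received ten successive additions from an 8 mM DMSO stock of test compound, giving final 10–100 μM. Trp emission was recorded at room temperature, 300–450 nm, excitation 295 nm, 240 s after each addition. Compound, buffer and DMSO fluorescence were negligible. Data were fitted to F0/F = 1 + KSV[Q].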

plasmid (pBR322) DNA = experiment: Electrophoresis mobility shift assay with plasmid DNA; assay type: binding

Chain of Human serum albumin (HSA) (P02768 25-609): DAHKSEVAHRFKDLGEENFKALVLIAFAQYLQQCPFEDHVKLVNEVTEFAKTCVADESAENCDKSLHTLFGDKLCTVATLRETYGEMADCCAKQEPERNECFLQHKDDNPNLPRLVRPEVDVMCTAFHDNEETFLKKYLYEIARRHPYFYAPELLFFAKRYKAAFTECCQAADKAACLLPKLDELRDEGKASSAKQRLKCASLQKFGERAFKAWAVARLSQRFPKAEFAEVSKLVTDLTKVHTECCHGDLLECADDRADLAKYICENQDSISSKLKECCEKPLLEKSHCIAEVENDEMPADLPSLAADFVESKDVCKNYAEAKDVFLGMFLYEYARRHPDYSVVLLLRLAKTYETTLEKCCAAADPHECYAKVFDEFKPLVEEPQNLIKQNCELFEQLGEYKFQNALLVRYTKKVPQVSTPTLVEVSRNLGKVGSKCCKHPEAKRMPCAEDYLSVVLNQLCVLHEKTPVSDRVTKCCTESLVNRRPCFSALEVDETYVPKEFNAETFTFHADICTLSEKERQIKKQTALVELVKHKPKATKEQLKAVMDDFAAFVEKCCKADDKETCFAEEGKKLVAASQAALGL

For `Cc1ccccc1.[Cl][Ru]([Cl])[PH]12CN3CN(CN(C3)C1)C2` [RAPTA-T], the IC50 (bovine Capthesin B) is given as 1.5 µM.

Compound “G1-[[NCPh(o-N)Ru(η^6-p-cymene)Cl]Cl]4 [Compound 17]” has an IC50 [1] of 8.1 ± 0.4 µM, an IC50 [2] of 6.9 ± 0.5 µM and an IC50 [3] of 5.6 ± 0.1 µM. It also gave an IC50 [4] of 6.1 ± 1 µM, an IC50 [5] of 10.7 µM and a necrotic cells (MDA-MB-231 cells) of 27%. The “reduction of MDA-MB-231 viability” value (MDA-MB-231 cells) was “ca. 58%”, the “treated cells remaining viable” value (MDA-MB-231 cells) was 42% and the apoptotic cells (MDA-MB-231 cells; caspase-3/-7 activity) was 16%. For the same compound, the “stability by 1H-NMR over 72 hours” value [6] was “did not observe changes”, the “shape of Stern-Volmer plot F0/F versus [Q]” value [7] was “positive deviation” and the “interaction with plasmid DNA at acidic, neutral and basic pH” value (plasmid (pBR322) DNA; metal/DNAbp ratio 2.0, pH 6, 7 and 8) was “do not interact with plasmid (pBR322) DNA”.

For `Cc1ccc(C(C)C)cc1.[Cl][Ru]([Cl])[PH]12CN3CN(CN(C3)C1)C2` [RAPTA-C], the IC50 (bovine Capthesin B) is given as 2.5 µM.

For `N.N.[Cl][Pt][Cl]` [cisplatin, cis-diamminedichloroplatinum (II), reference compound], the “effect on electrophoretic mobility of plasmid DNA” value (plasmid (pBR322) DNA; 37°C, 20 h, Tris/HCl buffer, drug/DNA ratio up to 2.0) was “both increase and decrease the mobility of the OC and the CCC forms”.
